Sampled rows, rich in hits. Any-hit rate of the full collection: about 1.3%.
Tn6 DDE FP – inhibitors of Tn6 peptide binding to fibrin DD(E), primary screen, biochemical, fluorescence polarization, human fibrin, Tn6 probe | Fibrin DD(E) TRITC-Tn6 fluorescence polarization displacement | inhibition, % at 8.3 µM | hit rate 0.21% among 370,000;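 active = inhibition above a per-campaign cutoff: mean of compounds within control limits plus 3 SD, cut at about 15% in these data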;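 note: 0% = median of all compound wells on the plate and 100% = blocking peptide control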
Target sequence (P02675 whole entry, looked up): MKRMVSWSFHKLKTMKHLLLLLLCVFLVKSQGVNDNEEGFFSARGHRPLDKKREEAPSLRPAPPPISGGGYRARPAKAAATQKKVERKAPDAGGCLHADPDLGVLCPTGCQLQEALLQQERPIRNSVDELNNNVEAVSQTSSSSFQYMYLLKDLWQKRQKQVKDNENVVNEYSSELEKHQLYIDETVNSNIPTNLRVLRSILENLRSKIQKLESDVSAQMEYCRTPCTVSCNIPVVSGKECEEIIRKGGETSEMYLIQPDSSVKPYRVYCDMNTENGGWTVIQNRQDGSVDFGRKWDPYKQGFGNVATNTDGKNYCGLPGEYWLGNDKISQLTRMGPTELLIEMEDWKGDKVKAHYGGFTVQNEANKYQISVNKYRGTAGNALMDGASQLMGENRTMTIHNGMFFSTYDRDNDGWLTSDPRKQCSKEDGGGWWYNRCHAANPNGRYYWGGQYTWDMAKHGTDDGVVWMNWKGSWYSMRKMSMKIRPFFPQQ
CendR NRP1 mod – modulators of CendR peptide binding to NRP-1, primary screen, biochemical, fluorescence polarization, uHTS; hit rate 0.85% among 360,000; inhibition, % at 25 µM; FAM-RPARPAR peptide binding to NRP-1;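 active = inhibition or corrected inhibition above about 18%, plus a signal ratio from 0.5 to 1.5, limit read from the data, passing the limit was not always enough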
aDG glyco act – activators of alpha-DG glycosylation, primary screen, uHTS, Pro5-aDG cells, AlphaScreen; alpha-DG glycosylation AlphaScreen (IIH6); 0% Pro5, 100% B10-LARGE cell signal; activation, % at 10 µM; hit rate 0.22% among 360,000; AID 624168, 2012;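 active = activation of at least 8% versus controls, or a plate z-score of at least 8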;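 note: Pro5 are CHO cells carrying HIG-tagged alpha-DG that lacks glycosylation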
Tn7 DDE FP – inhibitors of Tn7 peptide binding to fibrin DD(E), primary screen, biochemical, fluorescence polarization, human fibrin, Tn7 probe | hit rate 0.13% among 370,000 | inhibition, % at 8.3 µM | FP displacement of FITC-Tn7 peptide from fibrin DD(E); 0% = median of compound wells per plate;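 active = inhibition above the mean of compounds falling within the control limits plus 3 SD of them, cut at about 14% in these data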;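 note: 0% = plate median of compound wells and 100% = 10 µM Aha-Tn7 peptide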
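Assay system: human fibrin DD(E) protein / Input: 2 µM fibrin DD(E) / Benchmarks: high control of 10 µM Aha-Tn7 peptide / Measured by: fluorescence polarization of the labelled Tn7 tracer / Medium: Tris buffer with calcium and detergent, pH 7.8 / Timing: 10 min compound pre-incubation, 3 h probe incubation at room temperature / Repeats: one replicate per compound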
DDE Tn6 FP ctr – counter-screen for inhibitors of Tn6 peptide binding to fibrin DD(E); inhibition, % at 8.3 µM; shares compounds with Tn6 DDE FP; hit rate 2% among 680; TRITC-Tn6 fluorescence polarization displacement; 0% = median of compound wells, not DMSO;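 active = inhibition above the mean of test compounds lying between the control limits plus 3 SD of those, cut at about 14% in these data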;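 note: 0% = median of compound wells and 100% = wells with Aha-Tn7 blocking peptide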
DDE Tn6 confirm – inhibitors of Tn6 peptide binding to fibrin DD(E), confirmation, biochemical, fluorescence polarization, human fibrin, Tn6 probe; shares compounds with Tn6 DDE FP; FP displacement of TRITC-Tn6 peptide from DD(E); 0% = per-plate median of test wells; inhibition, % at 8.3 µM; hit rate 10% among 680; AID 720631, 2013;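 active = inhibition above the mean of compounds lying within the control limits plus 3 SD, cut at about 16% in these data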;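 note: 100% = high control wells holding a competing inhibitor peptide at 10 µM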
Active calls of the source: *; · = no result shown.

SMILES	Tn6 DDE FP	CendR NRP1 mod	aDG glyco act	Tn7 DDE FP	DDE Tn6 FP ctr	DDE Tn6 confirm
O=C(COC(=O)c1ccccc1NC(=O)c1ccccc1)c1ccc([N+](=O)[O-])cc1	4	16	0	1	·	·
COc1ccc(NC(=O)N(C)C[C@@H]2OCCCC[C@@H](C)Oc3ccc(NS(C)(=O)=O)cc3C(=O)N([C@H](C)CO)C[C@@H]2C)cc1	1	·	·	3	·	·
O=c1[nH]nc(SCc2ccccc2Cl)n1-c1ccc2c(c1)OCCO2	16*	-2	0	3	-6	-7
Cc1ccccc1C(=O)N/N=C/c1ccc([N+](=O)[O-])s1	-3	-8	4	2	·	·
CCn1c(SCC(=O)Nc2ccc3c(c2)OCCO3)nnc1-c1ccccn1	-3	-2	0	5	·	·
O=C(O)c1ccccc1C(=O)NCc1cccnc1	-3	16	0	7	·	·
CCc1ccc(OCC(=O)Nc2ccc3oc(=O)ccc3c2)cc1	17*	16	0	6	5	-2
CC1CCCN(CCCNC(=O)c2ccc3c(c2)N(Cc2cccc(Cl)c2)C(=O)c2ccccc2S3=O)C1 (configuration not stated)	16*	7	3	5	-2	-5
Fc1ccc2nc(C3CCCCN3Cc3nc(CC4CC4)no3)[nH]c2c1 (configuration not stated)	16*	8	0	1	2	-5
O=C(CSc1nnc(-c2ccccn2)n1Cc1ccco1)Nc1ccc2c(c1)OCO2	15*	-22	1	2	9	3
COc1cccc(NC(=O)c2ccccc2N2C(=O)C3C4C=CC(C4)C3C2=O)c1 (configuration not stated)	16*	-4	0	2	-2	-4
CO/N=C(\CCC(=O)O)c1cccs1	16*	10	0	6	0	-4
Cn1c(=O)n(C)c2cc(N3CCCC3)c(NC(=O)c3cccc(F)c3)cc21	15*	13	0	6	6	1
CCn1c(=O)c(=O)[nH]c2cc(C(=O)NC3CCCc4ccccc43)ccc21 (configuration not stated)	18*	-12	0	10	-1	-2
COc1ccc(CN2C(=O)[C@]3(NCCc4c3[nH]c3ccc(OC)cc43)c3cc(Br)ccc32)cc1	3	·	·	9	·	·
O=C(Cn1c(=O)[nH]c2ccsc2c1=O)N1CCN(c2ccc(F)cc2)CC1	16*	·	·	1	2	-3
Oc1ccc(N2CCN(C(=S)NCCc3ccccc3)CC2)cc1	16*	13	0	-6	8	12
Cc1ccccc1NS(=O)(=O)c1ccc(OCCNS(C)(=O)=O)cc1	17*	2	0	1	-8	-13
O=C(CSc1nc2ccccc2o1)Nc1nccs1	3	0	0	3	·	·
CCOc1ccc(C(=O)CSc2nnc(SCc3ccc(Cl)cc3)s2)cc1	4	·	·	-3	·	·
Nc1nc(COC(=O)c2ccco2)nc(Nc2ccccc2)n1	1	-9	0	3	·	·
O=C1OC(c2ccccc2)(c2ccccc2)c2ccsc21	16*	4	0	-3	-2	-13
COc1ccccc1CNc1ncnc2cc(Cl)ccc12	3	20	4	10	·	·
COc1ccc(OC)c(C(=O)NC(CC(N)=O)c2ccc(NCCN3CCCC3)c([N+](=O)[O-])c2)c1 (configuration not stated)	16*	-9	0	4	4	-5
CCOC(=O)C(=CNc1ccc(C)cc1C)C(=O)OCC	15*	0	0	3	8	4
SMILES	Tn6 DDE FP	CendR NRP1 mod	aDG glyco act	Tn7 DDE FP	DDE Tn6 FP ctr	DDE Tn6 confirm
Cc1cccc(C)c1NC(=O)C1(C)CCC(=O)N1C1CC1 (configuration not stated)	10	13	0	-3	·	·
O=C(O)COc1ccccc1C=NNC(=O)Cc1cc(=O)[nH][nH]1	-2	·	·	-5	·	·
CCCCN1CCN(C(=O)c2cn(C(C)c3ccccc3)nn2)CC1 (configuration not stated)	-6	·	·	-2	·	·
CC(COc1ccc(OC(F)(F)F)cc1)CN1CCC(C(O)(c2ccccc2)c2ccccc2)CC1 (configuration not stated)	22*	·	·	2	8	8
N#CC1=C(N)NC(SCc2ccc(Br)cc2)=C(C#N)C12CCCCC2	0	-2	0	0	·	·
COc1ccccc1NS(=O)(=O)c1cccc(NC(=O)Nc2cccc(Cl)c2)c1	43*	-2	5	5	9	17*
O=C(COc1ccccc1)Nc1cccc(-c2nc3cc4ccccc4cc3[nH]2)c1	87*	-11	0	3	7	25*
CCCc1ccc(-c2cc(NC(=O)Cc3c(C)[nH]c4ccccc34)ccc2N(C)c2cccnc2)cc1	-3	·	·	-2	·	·
O=C1CCc2cc(S(=O)(=O)N3CCN(c4ccccc4Cl)CC3)ccc2N1	-6	·	·	-5	·	·
O=C(Nc1nnc([C@@H]2C[C@H](O)[C@@H](CO)O2)s1)c1cccc(OC(F)(F)F)c1	-6	-1	0	10	·	·
Cc1cc(C)n(CC(O)Cn2c(C)c(C)c3ccccc32)n1 (configuration not stated)	19*	-97	0	3	-2	1
CC(=O)N1CCc2cc(S(=O)(=O)NCCC(=O)NCc3ccccc3)ccc21	18*	·	·	1	1	0
Cc1ccc(S(=O)(=O)CCC(=O)OCCOc2cccc(Br)c2)cc1	15*	-1	0	-5	7	8
Cc1cccc(NC(=O)C2CCCN2S(=O)(=O)c2cccnc2)c1C (configuration not stated)	-6	·	·	3	·	·
Cc1ccc(O)c(N=Nc2ccccc2)n1	16*	21	0	-4	1	1
CCN1CCN(c2ccc(S(=O)(=O)N3CCCCC3)cc2NC(=O)/C=C/c2cccc(OC)c2OC)CC1	16*	-1	1	10	-5	-8
C[C@@H]1[C@@H](c2ccccc2)OC(O)([C@H](Cc2ccccc2)NC(=O)OC(C)(C)C)CN1C (some centres not stated)	7	·	·	3	·	·
Cc1nn(-c2ccccc2)c2sc(C(=O)NCC3CCCO3)cc12 (configuration not stated)	-7	·	·	8	·	·
CCCCNC(=O)C1CCN(S(=O)(=O)c2ccc3c(c2)CC(C)N3C(=O)C2CC2)CC1 (configuration not stated)	103*	1	0	-5	1	2
C=CCN(CC#Cc1ccccn1)Cc1ccc(OC)cc1OC	0	·	·	-1	·	·

Screening data deposited in PubChem BioAssay by several laboratories.
